From ChEMBL document CHEMBL1629583, “Establishment of in vitro susceptibility testing methodologies and comparative activities of piperacillin in combination with the penem {beta}-lactamase inhibitor BLI-489” (2009)
Converted amounts (≈) assume the structure as drawn.

What was measured:
Type in all cases: functional
Escherichia coli [1] = test: Antimicrobial activity against Escherichia coli clinical isolate after 18 to 22 hrs by broth microdilution method in presence of beta-lactamase inhibitor BLI-489
Outline: (§1)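 CLSI broth microdilution in Mueller-Hinton II broth. Serial dilutions of piperacillin were tested with BLI-489 held at a constant 4 μg/ml. Inoculum was 10^5 CFU/ml. Plates were incubated 18 to 22 h at 35°C in ambient air. MIC was the lowest concentration giving complete growth inhibition by unaided eye.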

Clostridium perfringens [2] = test: Antimicrobial activity against Clostridium perfringens clinical isolate after 18 to 22 hrs by broth microdilution method in presence of beta-lactamase inhibitor BLI-489
Bacteroides uniformis [3] = test: Antimicrobial activity against Bacteroides uniformis clinical isolate after 18 to 22 hrs by broth microdilution method
Parvimonas micra = test: Antimicrobial activity against Peptostreptococcus micros clinical isolate after 18 to 22 hrs by broth microdilution method in presence of beta-lactamase inhibitor Tazobactam
Streptococcus agalactiae = test: Antimicrobial activity against Streptococcus agalactiae clinical isolate after 18 to 22 hrs by broth microdilution method in presence of beta-lactamase inhibitor BLI-489
Outline: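 Streptococci were tested by CLSI broth microdilution in Mueller-Hinton II broth plus 5% lysed horse blood. Piperacillin dilutions contained a constant 4 μg/ml BLI-489. Inoculum was 10^5 CFU/ml, incubated 18 to 22 h at 35°C in air. MIC was the lowest concentration with no visible growth.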

Enterococcus hirae = test: Antimicrobial activity against Enterococcus hirae clinical isolate after 18 to 22 hrs by broth microdilution method in presence of beta-lactamase inhibitor BLI-489; outline: as §1
Serratia marcescens = test: Antimicrobial activity against AmpC beta-lactamase-producing Serratia marcescens clinical isolate after 18 to 22 hrs by broth microdilution method in presence of beta-lactamase inhibitor BLI-489
Outline: (§2)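 CLSI broth microdilution in Mueller-Hinton II broth. Piperacillin serial dilutions were combined with BLI-489 held constant at 4 μg/ml. Inoculum was 10^5 CFU/ml. Plates were incubated 18 to 22 h at 35°C in ambient air. MIC was the lowest concentration completely inhibiting growth seen by the unaided eye. Piperacillin-tazobactam interpretive criteria were applied.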

Enterobacter cloacae = test: Antimicrobial activity against AmpC beta-lactamase-producing Enterobacter cloacae clinical isolate after 18 to 22 hrs by broth microdilution method in presence of beta-lactamase inhibitor Tazobactam
Outline: (§3)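 Piperacillin-tazobactam was tested on recent clinical isolates by CLSI broth microdilution in Mueller-Hinton II broth, with tazobactam at constant 4 μg/ml. Wells held 10^5 CFU/ml and were incubated 18 to 22 h at 35°C in ambient air. MIC was the lowest concentration with no growth visible to the unaided eye.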

Acinetobacter johnsonii = test: Antimicrobial activity against Acinetobacter johnsonii clinical isolate after 18 to 22 hrs by broth microdilution method in presence of beta-lactamase inhibitor Tazobactam; outline: as §3
Enterococcus faecalis = test: Antimicrobial activity against vancomycin-resistant Enterococcus faecalis clinical isolate after 18 to 22 hrs by broth microdilution method in presence of beta-lactamase inhibitor BLI-489
Outline: (§4)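 CLSI broth microdilution in Mueller-Hinton II broth. Antibiotic in serial dilution with the β-lactamase inhibitor held at a constant 4 μg/ml. Inoculum 10^5 CFU/ml. Incubated 18 to 22 h at 35°C in ambient air.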

Escherichia coli [4] = test: Antimicrobial activity against class A extended spectrum beta-lactamase- producing Escherichia coli clinical isolate after 18 to 22 hrs by broth microdilution method in presence of beta-lactamase inhibitor Tazobactam
Outline: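 CLSI broth microdilution of piperacillin-tazobactam in Mueller-Hinton II broth with serial dilutions. Inoculum was 10^5 CFU/ml. Incubation was 18 to 22 h at 35°C in ambient air. MIC was read as the lowest concentration giving complete inhibition of growth visible to the unaided eye.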

Enterococcus avium = test: Antimicrobial activity against Enterococcus avium clinical isolate after 18 to 22 hrs by broth microdilution method in presence of beta-lactamase inhibitor BLI-489; outline: as §2
Klebsiella pneumoniae = test: Antimicrobial activity against class A extended spectrum beta-lactamase- producing Klebsiella pneumoniae clinical isolate after 18 to 22 hrs by broth microdilution method in presence of beta-lactamase inhibitor BLI-489
Outline: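 Piperacillin serially diluted with BLI-489 held at a constant 4 μg/ml, by CLSI broth microdilution in Mueller-Hinton II broth. Inoculum was 10^5 CFU/ml. Plates were incubated 18 to 22 h at 35°C in ambient air. MIC was the lowest concentration completely inhibiting growth seen by the unaided eye.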

Bacteroides fragilis = test: Antimicrobial activity against Bacteroides fragilis clinical isolate after 18 to 22 hrs by broth microdilution method
Bacteroides uniformis [5] = test: Antimicrobial activity against Bacteroides uniformis clinical isolate after 18 to 22 hrs by broth microdilution method in presence of beta-lactamase inhibitor Tazobactam
[6] = tested on: Acinetobacter haemolyticus; test: Antimicrobial activity against Acinetobacter haemolyticus clinical isolate after 18 to 22 hrs by broth microdilution method in presence of beta-lactamase inhibitor Tazobactam; outline: as §3
[7] = tested on: Bacteroides thetaiotaomicron; test: Antimicrobial activity against Bacteroides thetaiotaomicron clinical isolate after 18 to 22 hrs by broth microdilution method in presence of beta-lactamase inhibitor BLI-489
Enterococcus faecium [8] = test: Antimicrobial activity against vancomycin-resistant Enterococcus faecium clinical isolate after 18 to 22 hrs by broth microdilution method in presence of beta-lactamase inhibitor Tazobactam; outline: as §4
Escherichia coli [9] = test: Antimicrobial activity against AmpC beta-lactamase-producing Escherichia coli clinical isolate after 18 to 22 hrs by broth microdilution method in presence of beta-lactamase inhibitor BLI-489; outline: as §2
Providencia stuartii = test: Antimicrobial activity against Providencia stuartii clinical isolate after 18 to 22 hrs by broth microdilution method in presence of beta-lactamase inhibitor BLI-489; outline: as §1
Enterococcus faecium [10] = test: Antimicrobial activity against Enterococcus faecium clinical isolate after 18 to 22 hrs by broth microdilution method in presence of beta-lactamase inhibitor BLI-489; outline: as §1
Acinetobacter lwoffii = test: Antimicrobial activity against Acinetobacter lwoffii clinical isolate after 18 to 22 hrs by broth microdilution method in presence of beta-lactamase inhibitor BLI-489; outline: as §2
Citrobacter freundii = test: Antimicrobial activity against Citrobacter freundii clinical isolate after 18 to 22 hrs by broth microdilution method in presence of beta-lactamase inhibitor BLI-489; outline: as §2
Clostridium perfringens [11] = test: Antimicrobial activity against Clostridium perfringens clinical isolate after 18 to 22 hrs by broth microdilution method

CCN1CCN(C(=O)N[C@@H](C(=O)N[C@@H]2C(=O)N3[C@@H]2SC(C)(C)[C@@H]3C(=O)O)c2ccccc2)C(=O)C1=O [PIPERACILLIN]
MIC50 (Escherichia coli [1]): 64 µg/mL | MIC90 (Escherichia coli [1]): 128 µg/mL | MIC (Clostridium perfringens [2]): ≤ 0.015 µg/mL | MIC50 (Clostridium perfringens [2]): ≤ 0.015 µg/mL | MIC90 (Clostridium perfringens [2]): ≤ 0.015 µg/mL | MIC50 (Bacteroides uniformis [3]): 16 µg/mL (≈ 30.9 µM) | MIC90 (Bacteroides uniformis [3]): 32 µg/mL (≈ 61.8 µM) | MIC50 (Parvimonas micra): 0.03 µg/mL | MIC90 (Parvimonas micra): 0.25 µg/mL | MIC50 (Streptococcus agalactiae): ≤ 0.004 µg/mL | MIC90 (Streptococcus agalactiae): 0.03 µg/mL | MIC50 (Enterococcus hirae): 2 µg/mL | MIC90 (Enterococcus hirae): 8 µg/mL | MIC50 (Serratia marcescens): 2 µg/mL | MIC90 (Serratia marcescens): 8 µg/mL | MIC50 (Enterobacter cloacae): 8 µg/mL | MIC90 (Enterobacter cloacae): 32 µg/mL | MIC50 (Acinetobacter johnsonii): ≤ 0.12 µg/mL | MIC90 (Acinetobacter johnsonii): 32 µg/mL | MIC (Enterococcus faecalis): 2 µg/mL | MIC50 (Enterococcus faecalis): 2 µg/mL | MIC90 (Enterococcus faecalis): 64 µg/mL | MIC50 (Escherichia coli [4]): 16 µg/mL | MIC90 (Escherichia coli [4]): 32 µg/mL | MIC50 (Enterococcus avium): 8 µg/mL | MIC90 (Enterococcus avium): 32 µg/mL | MIC50 (Klebsiella pneumoniae): 16 µg/mL | MIC90 (Klebsiella pneumoniae): 32 µg/mL | MIC50 (Bacteroides fragilis): 8 µg/mL (≈ 15.5 µM) | MIC90 (Bacteroides fragilis): > 128 µg/mL | MIC50 (Bacteroides uniformis [5]): 0.5 µg/mL | MIC90 (Bacteroides uniformis [5]): 4 µg/mL | MIC50 [6]: ≤ 0.12 µg/mL | MIC90 [6]: 32 µg/mL | MIC50 [7]: 16 µg/mL | MIC90 [7]: 16 µg/mL | MIC (Enterococcus faecium [8]): > 128 µg/mL | MIC50 (Enterococcus faecium [8]): > 128 µg/mL | MIC50 (Escherichia coli [9]): 2 µg/mL | MIC90 (Escherichia coli [9]): 16 µg/mL | MIC50 (Providencia stuartii): 1 µg/mL | MIC90 (Providencia stuartii): 8 µg/mL | MIC50 (Enterococcus faecium [10]): 4 µg/mL | MIC90 (Enterococcus faecium [10]): > 128 µg/mL | MIC50 (Acinetobacter lwoffii): 4 µg/mL | MIC90 (Acinetobacter lwoffii): 16 µg/mL | MIC50 (Citrobacter freundii): 2 µg/mL | MIC90 (Citrobacter freundii): 16 µg/mL | MIC50 (Clostridium perfringens [11]): 0.06 µg/mL (≈ 0.116 µM) | MIC90 (Clostridium perfringens [11]): 0.25 µg/mL (≈ 0.483 µM)
